Test results: ChEMBL document CHEMBL4390704, “1-Aryl-3-(4-methoxybenzyl)ureas as potentially irreversible glycogen synthase kinase 3 inhibitors: Synthesis and biological evaluation” (Bioorg Med Chem Lett, 2019)
Active and inactive are the calls of the source. The rule behind the calls is not given here.

What follows are compounds tested against T1, Glycogen synthase kinase-3 beta (Homo sapiens, UniProt P49841) (assay: Time-dependent irreversible inhibition of recombinant human GSK3beta at 0.05 to 0.2 uM using prephosphorylated peptide as substrate by Kinase-glo luminescence assay).
Method in brief: (§1)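 Inhibitor pre-incubated with GSK-3β for varying lengths of time before the kinase reaction. Inhibition is expressed as percentage inhibition at each pre-incubation time.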
Target sequence in this assay (P49841 whole entry, looked up): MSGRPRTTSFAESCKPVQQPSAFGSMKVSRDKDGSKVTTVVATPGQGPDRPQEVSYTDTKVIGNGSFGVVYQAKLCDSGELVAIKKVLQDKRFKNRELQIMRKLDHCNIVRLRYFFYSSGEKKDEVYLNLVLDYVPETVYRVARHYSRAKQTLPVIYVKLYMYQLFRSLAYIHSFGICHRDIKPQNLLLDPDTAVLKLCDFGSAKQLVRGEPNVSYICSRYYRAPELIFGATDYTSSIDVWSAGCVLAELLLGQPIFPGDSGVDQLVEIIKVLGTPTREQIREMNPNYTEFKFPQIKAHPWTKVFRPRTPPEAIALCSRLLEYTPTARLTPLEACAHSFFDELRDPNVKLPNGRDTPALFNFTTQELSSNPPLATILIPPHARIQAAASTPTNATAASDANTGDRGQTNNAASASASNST

With COc1ccc(CNC(=O)Nc2nc3ccc(C(=O)CBr)cc3[nH]2)cc1 the TDI was “Active”.

The compounds below were run against T1, Glycogen synthase kinase-3 beta (assay: Time-dependent irreversible inhibition of recombinant human GSK3beta at 0.05 to 0.1 uM using prephosphorylated peptide as substrate by Kinase-glo luminescence assay).
Method in brief: as §1
Target sequence in this assay (P49841 whole entry, looked up): as above

COc1ccc(CNC(=O)Nc2nc3ccc(C#N)cc3[nH]2)cc1 was tested, and the TDI was “Active”.

The compounds below were run against T1, Glycogen synthase kinase-3 beta (assay: Inhibition of recombinant human GSK3beta using prephosphorylated peptide as substrate measured after 30 mins by Kinase-glo luminescence assay).
Target sequence in this assay (P49841 whole entry): as the sequence (P49841 whole entry, looked up) above

Going from COc1ccc(CNC(=O)Nc2nc3ccc(C(=O)CBr)cc3s2)cc1 to COc1ccc(CNC(=O)Nc2nc3ccc(C(C)=O)cc3s2)cc1, the IC50 rises from 770 nM to 2260 nM (2.9-fold).

Going from C=CC(=O)c1ccc2nc(NC(=O)NCc3ccc(OC)cc3)[nH]c2c1 to COc1ccc(CNC(=O)Nc2nc3ccc(C(C)=O)cc3[nH]2)cc1, the IC50 falls from 1820 nM to 260 nM (7-fold).

C#CC(=O)c1ccc2nc(NC(=O)NCc3ccc(OC)cc3)sc2c1 and C=CC(=O)c1ccc2nc(NC(=O)NCc3ccc(OC)cc3)sc2c1 are within 1.5-fold of each other in IC50: 4210 nM for the first, 4050 nM for the second.

First: COc1ccc(CNC(=O)Nc2nc3ccc(C#N)cc3[nH]2)cc1
Second: C#CC(=O)c1ccc2nc(NC(=O)NCc3ccc(OC)cc3)[nH]c2c1
The IC50 of the first is 29-fold lower: 86 nM for the first, 2470 nM for the second.

Going from COc1ccc(CNC(=O)Nc2nc3ccc(C(=O)CBr)cc3[nH]2)cc1 to C=CC(=O)Nc1ccc2nc(NC(=O)NCc3ccc(OC)cc3)[nH]c2c1, the IC50 rises from 130 nM to > 10000 nM. The first is the more potent here.

Compared with COc1ccc(CNC(=O)Nc2nc3ccc(C#N)cc3s2)cc1, C=CC(=O)Nc1ccc2nc(NC(=O)NCc3ccc(OC)cc3)sc2c1 is higher in IC50: 110 nM for the first, > 10000 nM for the second.
